# High-throughput results deposited in PubChem by Broad Institute.
# Sampled rows, rich in hits. Any-hit rate of the full collection: about 2.3%.
# ERp5 inh: inhibitors of human ERp5. Q15084. ERp5 insulin aggregation, absorbance 650 nm, 90 min. inhibition, % at 9.99 µM. 0.05% of 350,000 active;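 active = mean replicate inhibition above about 25%, with every replicate also reaching it, limit read from the data, passing the limit was not always enough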
# Target sequence (Q15084 whole entry, looked up): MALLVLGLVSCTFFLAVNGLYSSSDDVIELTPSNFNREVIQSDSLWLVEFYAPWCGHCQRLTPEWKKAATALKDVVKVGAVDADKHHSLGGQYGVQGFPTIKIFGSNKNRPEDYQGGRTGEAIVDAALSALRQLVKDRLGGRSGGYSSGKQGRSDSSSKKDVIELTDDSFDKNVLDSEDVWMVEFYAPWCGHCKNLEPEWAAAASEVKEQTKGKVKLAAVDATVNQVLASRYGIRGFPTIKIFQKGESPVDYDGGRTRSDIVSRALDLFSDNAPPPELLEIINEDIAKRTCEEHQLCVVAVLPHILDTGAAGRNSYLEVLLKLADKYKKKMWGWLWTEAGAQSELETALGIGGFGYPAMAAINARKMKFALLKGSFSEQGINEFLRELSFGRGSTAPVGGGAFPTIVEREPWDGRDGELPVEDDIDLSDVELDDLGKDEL
# C2C12 statin: suppressors of simvastatin-induced myotoxicity in C2C12 myotubes; ATP luminescence, 48 h; scaled: DMSO 0, geranylgeraniol control 100; rescue of ATP level, % at 7.49 µM; 0.78% of 330,000 active; AID 602340;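 active = mean ATP rescue above about 67%, or every replicate alone reaching that limit, limit read from the data, passing the limit was not always enough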;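 also: myotubes were challenged with 10 µM simvastatin during compound exposure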
# F508del corr: CFTR F508del correction in bronchial cells | CFBE cells, YFP halide quenching; stimulated with forskolin plus potentiator P3; % fluorescence drop versus neutral controls | AID 720511 | activity (quench increase), % at 7.58 µM | 0.36% of 350,000 active;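 active = mean added fluorescence quench of at least 8% versus neutral control, with both replicates also reaching 8%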;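 also: cells transiently co-express mutant CFTR-F508del with the halide-sensitive YFP; corrector assay measuring rescue of mutant channel to the surface after 24 h compound exposure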
# Cneo AK release: causes C. neoformans cell lysis | adenylate kinase release luminescence, 4 h; normalised: neutral wells 0, clomiphene wells 100 | lysis activity, % at 15 µM | 0.2% of 360,000 active | AID 651654;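 active = mean lysis activity across replicates of at least 80%, whatever share of replicates individually reach that level; inactive = mean lysis activity below 80%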
#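 Assay system: C. neoformans cells. Amount: yeast cell density of 5 × 10^6 cells/mL. Technique: AK luminescence. Buffer or medium: YPD. Times: static 4 h at 37 °C with compound, 1 h detection. Dosing: single-point compound dose. Read-out: lysis from increased AK signal.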
# PDI turbidity: PDI (human) enzyme inhibition; 0.052% of 350,000 active; P07237; PDI insulin aggregation turbidity, A650, 90 min; AID 588391; inhibition, % at 10 µM;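 active = mean inhibition across replicates of 30% or more, whatever share of single replicates reach that level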
# DENV2 CPE: inhibitors of DENV2 cytopathic effect | 1.7% of 350,000 active | CPE inhibition, % at 9.99 µM | DENV2-infected cells, cytopathic effect rescue, plate reader | AID 651640; in the data active = CPE inhibition above about 20%, passing the limit was not always enough; tested in BHK-21 cells;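 also: 0% = median of neutral control wells and 100% = median of positive control wells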
# * = called active by the depositor; ? = inconclusive; . = not tested or not shown.
SMILES,ERp5 inh,C2C12 statin,F508del corr,Cneo AK release,PDI turbidity,DENV2 CPE
CCN1C(=NCCCCO)N[C@@H](c2cccc(C(F)(F)F)c2)C(C(=O)OC)=C1C,-3.0,-0.2,-2.2,-0.8,-3.7,32.6*
O=S1(=O)Nc2c(ccc3cccnc23)-c2ccccc21,.,109.1*,.,18.9,-2.2,.
C[C@@H]1CN([C@@H](C)CO)S(=O)(=O)c2ccc(C3=CCCCC3)cc2O[C@H]1CN(C)CC1CC1,.,-124.8,-1.9,.,.,.
CN1c2ccc(-c3ccccc3F)cc2[C@H]2[C@H](CCN2C(=O)c2cccc(F)c2)[C@H]1CO,.,11.5,0.5,-10.7,.,14.2
OC(CSc1ccccc1Cl)CN1CCN(c2ccccc2F)CC1 (stereo not given),.,3.7,.,-2.7,-1.9,.
Cc1ccc(NS(=O)(=O)c2ccc(-n3cccn3)cc2)cc1Cl,1.8,40.9,0.4,-0.8,9.2,-0.3
COc1cc(C(=O)OCCn2c(=O)c3c(ncn3CCN(C)C)n(C)c2=O)cc(OC)c1OC,-5.0,.,2.8,-3.5,2.5,24.7*
C/C=C/c1ccc(C2[C@H]3CNC[C@@H]2N3Cc2cc(OC)cc(OC)c2)cc1 (stereo not given in full),1.5,.,-2.4,.,.,-1.4
Cc1noc(C)c1NC(=O)N(C)C[C@@H]1Oc2ccc(NS(=O)(=O)c3cccs3)cc2C(=O)N([C@H](C)CO)C[C@H]1C,0.3,-53.7,-2.9,-4.0,.,-9.2
C[C@H]1CN([C@@H](C)CO)S(=O)(=O)c2ccc(-c3cccnc3)cc2O[C@H]1CN(C)C(=O)C1CC1,.,4.3,-1.2,.,.,.
N/C(=N\OC(=O)Nc1ccccc1)c1ncc([N+](=O)[O-])s1,4.0,25.8,-5.6,.,-4.0,33.2*
O=C(NC[C@H]1[C@H](c2ccccc2)[C@H](CO)N1C(=O)Cc1cccnc1)C1CCC1,.,-10.6,1.3,81.1*,.,?
COc1cccc(-c2ccc([C@@H]3[C@@H](CO)N4CCCCN(CC5CC5)C[C@H]34)cc2)c1,17.4,-4.9,-2.8,-2.5,.,42.6*
Cn1nc(C(C)(C)C)cc1N1C(=O)CCC1(C)C(=O)Nc1ccc2c(c1)OCCO2 (stereo not given),-3.7,12.8,-1.5,-0.3,.,24.1*
CC1=NN(c2ccccc2)C(=O)C1N=Nc1cccc(O)c1 (stereo not given),-10.8,3.2,19.1*,2.9,-3.4,11.9
O=Nc1c(O)[nH]c2ccc(F)cc12,3.2,.,.,.,-1.8,0.0
Cc1cc(/C=N/n2cnnc2)c(C)n1-c1ccc(Cl)cc1Cl,.,97.1*,.,-1.8,-0.5,.
NCC[C@H]1CC[C@@H](NC(=O)C2CCCC2)[C@@H](CO)O1,-4.6,-4.5,-1.4,2.1,.,-6.9
CC(NC(=O)c1c(N)[nH]c(C(=O)c2ccccc2)c1-c1ccccc1Br)c1cccc2ccccc12 (stereo not given),-6.0,.,-1.5,.,.,5.5
Cc1noc(C)c1S(=O)(=O)Nc1ccc2c(c1)CC(=O)N([C@@H](C)CO)C[C@H](C)[C@@H](CN(C)Cc1ccc(-c3ccccc3)cc1)O2,6.3,47.9,3.6,.,.,7.2
COCCNC(=O)[C@H]1[C@H](CO)[C@H]2Cn3c(cccc3=O)[C@H]2N1Cc1ccccc1OC,-0.5,.,1.6,.,.,9.4
C[C@@H]1CN([C@@H](C)CO)C(=O)c2cccc(N(C)C)c2O[C@H]1CN(C)C(=O)Nc1ccc(C(F)(F)F)cc1,6.4,26.9,0.1,99.0*,.,-4.4
Cc1nc2ncccn2c1-c1csc(Nc2ccc(O)cc2)n1,-6.0,.,.,.,53.2*,4.6
N#C[C@@H]1[C@@H](c2ccc(-c3cncnc3)cc2)[C@H](CO)N1C(=O)C1CCC1,3.2,12.2,0.7,-1.3,.,?
CC(C)c1ccc(NC(=O)Nc2nc(C(N)c3ccccc3Cl)cs2)cc1 (stereo not given),-3.2,-4.1,0.7,-1.0,-1.2,22.9*
SMILES,ERp5 inh,C2C12 statin,F508del corr,Cneo AK release,PDI turbidity,DENV2 CPE
OC[C@H]1[C@@H](c2ccc(C#CC3(O)CCCC3)cc2)[C@@H]2CN(Cc3ccccc3F)CCCCN12,5.6,.,2.5,0.0,.,41.4*
Cc1noc(C)c1NC(=O)Nc1ccc2c(c1)CC(=O)N([C@@H](C)CO)C[C@@H](C)[C@H](CN(C)C)O2,2.7,-0.9,1.0,-1.5,.,-9.7
Nc1nc(Nc2ccccc2)sc1C(=O)c1ccccc1,-0.5,.,-1.1,1.2,2.4,-6.7
COc1ccc(C)cc1NC(=O)CNC(c1ccccc1)c1ccc(C)cc1 (stereo not given),-2.1,-4.5,13.4*,1.5,-2.7,9.7
O=C(Nc1cccc2ccccc12)C12CC3CC(C1)CC(n1cnc([N+](=O)[O-])n1)(C3)C2,.,69.1*,.,6.6,18.6,.
Cc1csc(NC(=O)CSc2nc3[nH]c(=O)cc(O)c3s2)n1,-10.5,174.7*,5.7,-1.6,2.7,-7.1
C[C@@H]1CN([C@@H](C)CO)C(=O)c2cccc(NS(=O)(=O)c3cn(C)cn3)c2O[C@@H]1CN(C)S(=O)(=O)c1cn(C)cn1,13.3,-31.9,-1.8,-4.9,.,27.3*
C[C@@H]1CN([C@@H](C)CO)C(=O)Cc2cc(NS(=O)(=O)c3cccs3)ccc2O[C@H]1CN(C)C(=O)Nc1ccc(C(F)(F)F)cc1,47.2*,-25.2,0.3,-1.0,.,8.4
C[C@@H]1CN([C@H](C)CO)C(=O)Cc2cc(NS(=O)(=O)c3cccs3)ccc2O[C@H]1CN(C)Cc1ccc(-c2ccccc2)cc1,-4.4,63.8,0.7,0.3,.,14.6
O=C(c1ccc(F)cc1)N1CC(=O)N2[C@@H](CO)[C@@H](c3ccc(C#CC4CC4)cc3)[C@@H]2C1,-1.1,.,0.3,.,.,17.6
COc1ccc2c3c(n(C)c2c1)[C@@H](CO)N(C(C)=O)CC31CCN(C(=O)NC(C)C)CC1,6.6,.,-0.2,.,.,8.4
Cc1noc(C)c1S(=O)(=O)Nc1ccc2c(c1)C(=O)N([C@H](C)CO)C[C@H](C)[C@@H](CN(C)C(=O)c1ccccc1)OCCCC[C@H](C)O2,-2.2,.,-2.8,-4.5,.,7.2
CCOC(=O)c1[nH]c2ccc(Br)cc2c1NC(=O)CCN1CCOCC1,3.6,.,-31.7,1.2,11.6,-2.9
CC(=O)NC(c1cccc(F)c1)c1nc(-c2ccc(N(C)C)cc2)cs1 (stereo not given),1.6,-2.4,-3.0,-0.3,9.6,26.4*
